pIC50: −log10 of the molar value.
Columns and labels:
Format in all cases: functional, cell-based
VCaP = assay: Antiproliferative activity against human VCaP cells assessed as reduction in cell viability
Summary of the method: (§1)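 Human prostate cancer cells taken from exponential-phase culture, seeded at 8000–12,000 cells/well and allowed 24 h recovery. Compounds then added at 10 half-log concentrations in triplicate, with medium-only controls, for a total 96 h exposure. After a PBS wash, cells stained with propidium iodide plus 0.1% Triton X-100 for 1–2 h at room temperature. Fluorescence read (ex 530/em 620 nm) as attached viable cells. IC50 from 4-parameter curve fit, geometric mean of three independent experiments.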

LNCaP = assay: Antiproliferative activity against human LNCaP cells assessed as reduction in cell viability
Summary of the method: as §1, with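 “temperature.” for “temperature. Fluorescence read (ex 530/em 620 nm) as attached viable cells.”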

DU-145 = assay: Antiproliferative activity against human DU-145 cells assessed as reduction in cell viability; summary of the method: as §1
CWR22R = assay: Antiproliferative activity against human 22Rv1 cells assessed as reduction in cell viability; summary of the method: as §1

Compound | pIC50 (VCaP) | pIC50 (LNCaP; Homo sapiens, LNCaP) | pIC50 (DU-145; Homo sapiens, DU-145) | pIC50 (CWR22R; Homo sapiens, 22Rv1) | pIC50 (LNCaP; lncap) | pIC50 (DU-145; du-145) | pIC50 (CWR22R; cwr22r)
CC(O)(C[S+]([O-])c1ccc(C(F)(F)F)cn1)C(=O)Nc1ccc([N+](=O)[O-])cc1C(F)(F)F (stereo not drawn) | < 4.00 | < 4.00 | < 4.00 | < 4.00 | – | – | –
CC(O)(C[S+]([O-])c1ccc(OC(F)(F)F)cc1)C(=O)Nc1ccc(C#N)c(C(F)(F)F)c1 (stereo not drawn) | 4.27 | 4.44 | 4.28 | 4.39 | – | – | –
CC(O)(C[S+]([O-])c1ccccn1)C(=O)Nc1ccc([N+](=O)[O-])cc1C(F)(F)F (stereo not drawn) | 4.00 | < 4.00 | < 4.00 | < 4.00 | – | – | –
CC(O)(C[S+]([O-])c1ccc(F)c(F)c1)C(=O)Nc1ccc([N+](=O)[O-])cc1C(F)(F)F (single isomer, unassigned) | < 4.00 | < 4.00 | < 4.00 | < 4.00 | – | – | –
CC(O)(C[S+]([O-])c1ccccc1OC(F)(F)F)C(=O)Nc1ccc([N+](=O)[O-])cc1C(F)(F)F (stereo not drawn) | 4.68 | 5.04 | 4.51 | 4.82 | – | – | –
CC(O)(C[S+]([O-])c1ccccn1)C(=O)Nc1ccc(C#N)c(C(F)(F)F)c1 (stereo not drawn) | < 4.00 | < 4.00 | < 4.00 | < 4.00 | – | – | –
CC(O)(C[S+]([O-])c1ccc(F)cc1F)C(=O)Nc1ccc([N+](=O)[O-])cc1C(F)(F)F (stereo not drawn) | < 4.00 | 4.61 | < 4.00 | 4.29 | – | – | –
CC(O)(C[S+]([O-])c1ccc(C(F)(F)F)cn1)C(=O)Nc1ccc(C#N)c(C(F)(F)F)c1 (stereo in doubt; form 1) | < 4.00 | 4.02 | 4.00 | 4.18 | – | – | –
CC(O)(C[S+]([O-])c1ccc(OC(F)(F)F)cc1)C(=O)Nc1ccc([N+](=O)[O-])cc1C(F)(F)F (stereo not drawn) | < 4.00 | < 4.00 | < 4.00 | < 4.00 | – | – | –
CC(O)(C[S+]([O-])c1ccc(C(F)(F)F)cn1)C(=O)Nc1ccc(C#N)c(C(F)(F)F)c1 (stereo in doubt; form 2) | – | – | – | – | < 4.00 | < 4.00 | 4.11
CC(O)(C[S+]([O-])c1ccc(C(F)(F)F)cc1)C(=O)Nc1ccc([N+](=O)[O-])cc1C(F)(F)F (stereo not drawn) | 4.62 | 4.59 | 4.44 | 4.68 | – | – | –

From ChEMBL document CHEMBL4706676 (Bioorg Med Chem Lett, 2021)
